# Activity calls are given as the source filed them. No cut-off for these calls is given here.
# Experiments:
# MDA-MB-231 [1] = test: Elevation of total ceramide level in human MDA-MB-231 cells at 50 uM after 24 hrs by LC-MS/MS analysis relative to control; type: functional
# Procedure, shortened: (§1)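 MDA-MB-231 cells were exposed to inhibitor for 24 h at 37 °C at the concentration given in each line. Lipids were extracted by modified Bligh & Dyer with 20 pmol C17-ceramide as internal standard. Analysis was positive-mode LC–MS/MS on a C18 column, isocratic acetonitrile/2-propanol 3:2 with 1% formic acid. Values are mean SD of three independent experiments versus control.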
# HL-60 = test: Cytotoxicity against human HL60 cells assessed as growth inhibition by trypan blue dye exclusion assay
# MDA-MB-231 [2] = test: Elevation of C24-ceramide level in human MDA-MB-231 cells at 50 uM by LC-MS/MS analysis; type: functional, cell-based; procedure, shortened: as §1
# MDA-MB-231 [3] = test: Elevation of C16-ceramide level in human MDA-MB-231 cells at 25 uM by LC-MS/MS analysis; type: functional, cell-based; procedure, shortened: as §1
# MDA-MB-231 [4] = test: Elevation of C18-ceramide level in human MDA-MB-231 cells at 25 uM by LC-MS/MS analysis; type: functional, cell-based; procedure, shortened: as §1
# MDA-MB-231 [5] = test: Elevation of C24-ceramide level in human MDA-MB-231 cells at 25 uM by LC-MS/MS analysis; type: functional, cell-based; procedure, shortened: as §1
# MDA-MB-231 [6] = test: Elevation of C16-ceramide level in human MDA-MB-231 cells at 50 uM by LC-MS/MS analysis; type: functional, cell-based; procedure, shortened: as §1
# MDA-MB-231 [7] = test: Elevation of C18-ceramide level in human MDA-MB-231 cells at 50 uM by LC-MS/MS analysis; type: functional, cell-based; procedure, shortened: as §1
# MDA-MB-231 [8] = test: Elevation of total ceramide level in human MDA-MB-231 cells at 25 uM after 24 hrs by LC-MS/MS analysis relative to control; type: functional; procedure, shortened: as §1
# [9] = target: T1, Acid ceramidase (Homo sapiens) (UniProt Q13510); test: Inhibition of human recombinant acid ceramidase using Acyl-NBD-C12-cer as substrate at 80 uM after 8 hrs by fluorescence assay
# T1 sequence (whole entry): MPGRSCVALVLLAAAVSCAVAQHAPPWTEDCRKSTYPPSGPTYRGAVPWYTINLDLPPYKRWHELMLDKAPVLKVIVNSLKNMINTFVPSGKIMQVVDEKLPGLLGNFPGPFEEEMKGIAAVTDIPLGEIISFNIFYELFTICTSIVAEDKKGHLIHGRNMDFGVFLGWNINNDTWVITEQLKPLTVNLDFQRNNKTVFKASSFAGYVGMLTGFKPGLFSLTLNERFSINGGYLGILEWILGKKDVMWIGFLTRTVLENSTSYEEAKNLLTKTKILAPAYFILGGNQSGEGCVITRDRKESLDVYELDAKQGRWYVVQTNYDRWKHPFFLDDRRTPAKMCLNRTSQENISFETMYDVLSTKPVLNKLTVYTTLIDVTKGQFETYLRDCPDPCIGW
# Procedure, shortened: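 Recombinant human enzyme (60 total protein) was in 200 mM sodium acetate pH 4.5, 200 mM NaCl, 0.1% Triton X-100, DMSO <5% v/v. Final substrate was 15 and inhibitor 80, incubated 8 h at 37 °C. Reactions were quenched with chloroform/methanol 2:1 and NBD-fatty acid separated by TLC. Imaging used ex 430/em 550 nm; % hydrolysis versus no-inhibitor control, mean SD, three experiments.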
# MDA-MB-231 [10] = test: Induction of apoptosis in human MDA-MB-231 cells assessed as increase in cytoplasmic histone-associated DNA fragment level after 24 hrs by ELISA; type: functional, cell-based; details: MDA-MB-231, 24 h
# Procedure, shortened: (§2)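 Cells were seeded for 24 h, then treated 24 h in DMEM with compound or DMSO vehicle. Cytoplasmic histone-associated DNA fragments were measured photometrically by Cell Death Detection ELISA Plus, following the kit protocol. Values are % of control (mean S.D., n = 3); dose–response is read as optical density.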
# MDA-MB-231 [11] = test: Induction of apoptosis in human MDA-MB-231 cells assessed as increase in cytoplasmic histone-associated DNA fragment level at 25 to 50 uM after 24 hrs by ELISA relative to control; type: functional; procedure, shortened: as §2
# [12] = target: Neutral ceramidase (Homo sapiens) (UniProt Q9NR71); test: Inhibition of human recombinant neutral ceramidase using Acyl-NBD-C12-cer as substrate at 80 uM after 2 hrs by fluorescence assay
# Procedure, shortened: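 Recombinant human enzyme at 25 ng/mL final was in 200 mM sodium acetate pH 7.0, 200 mM NaCl, 0.1% Triton X-100. Final substrate was 15 and inhibitor 80, incubated 2 h at 37 °C. Reactions were chloroform/methanol quenched and cleaved/uncleaved NBD substrate resolved by TLC with fluorescence imaging. Values are % of no-inhibitor control, mean SD, three experiments.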
# Alkaline ceramidase 2 = Alkaline ceramidase 2 (Homo sapiens, UniProt Q5QJU3); test: Inhibition of alkaline ceramidase 2 in human HL-60 cells using 3H]C16-ceramide as substrate after 1 hr by liquid scintillation counting analysis; type: cell-based
# Chain of Neutral ceramidase (Homo sapiens) (Q9NR71 whole entry): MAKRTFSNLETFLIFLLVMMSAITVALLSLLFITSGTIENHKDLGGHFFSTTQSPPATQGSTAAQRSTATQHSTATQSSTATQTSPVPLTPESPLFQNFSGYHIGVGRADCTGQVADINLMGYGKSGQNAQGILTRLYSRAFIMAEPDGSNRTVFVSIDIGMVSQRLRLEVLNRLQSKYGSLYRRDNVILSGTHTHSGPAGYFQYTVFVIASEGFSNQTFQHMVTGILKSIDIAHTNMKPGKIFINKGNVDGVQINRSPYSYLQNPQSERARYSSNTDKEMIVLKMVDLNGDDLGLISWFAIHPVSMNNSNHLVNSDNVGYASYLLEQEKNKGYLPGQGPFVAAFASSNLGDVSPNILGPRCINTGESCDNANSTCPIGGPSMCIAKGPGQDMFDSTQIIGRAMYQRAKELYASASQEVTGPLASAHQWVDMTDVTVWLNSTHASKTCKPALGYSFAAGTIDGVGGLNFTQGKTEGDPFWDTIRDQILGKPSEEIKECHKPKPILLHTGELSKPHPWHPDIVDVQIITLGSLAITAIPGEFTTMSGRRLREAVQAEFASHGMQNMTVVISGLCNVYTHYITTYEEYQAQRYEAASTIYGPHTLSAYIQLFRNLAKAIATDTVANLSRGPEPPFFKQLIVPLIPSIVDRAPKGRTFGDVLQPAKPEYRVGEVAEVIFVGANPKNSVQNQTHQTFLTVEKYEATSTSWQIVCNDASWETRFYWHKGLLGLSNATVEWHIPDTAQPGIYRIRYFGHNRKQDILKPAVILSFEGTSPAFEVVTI
inhibition [9],inhibition [12],Structure (SMILES),Activity (MDA-MB-231 [1]),also measured
,,CN(C)CCCCCCCCCCCC(=O)NCC(O)c1ccccc1 (racemic),>=150%,
Active,,CCCCCCCCCCCCCC(=O)N[C@H](CO)[C@H](O)c1ccc([N+](=O)[O-])cc1,350%,IC50 (HL-60): 1.5 µM; Activity (MDA-MB-231 [2]): Active; Activity (MDA-MB-231 [3]): inactive; Activity (MDA-MB-231 [4]): inactive; Activity (MDA-MB-231 [5]): inactive; Activity (MDA-MB-231 [6]): Active; Activity (MDA-MB-231 [7]): Active; Activity (MDA-MB-231 [8]): 150%
Active,Active,CCCCCCCCCCCCCC(=O)N[C@H](CO)[C@H](O)c1ccc(N)cc1,300%,Activity (MDA-MB-231 [8]): 300%; EC50 (MDA-MB-231 [10]): 59 µM; fold change (FC) (MDA-MB-231 [11]): 3
,,C[C@@H](NC(=O)CCCCCCCCCCCN(C)C)[C@@H](O)c1ccccc1,>=150%,
Active,30%,CN(C)CCCCCCCCCCCC(=O)N[C@H](CO)[C@H](O)c1ccc([N+](=O)[O-])cc1,>=150%,
inactive,inactive,CN(C)CCCCCCCCCCCC(=O)NCC(O)c1ccncc1 (racemic),>=150%,
,,CCCCCCCCCCCCCC(=O)NCC(O)c1ccccc1 (racemic),>=150%,
inactive,inactive,CN(C)CCCCCCCCCCCC(=O)NCC(O)c1cccnc1 (racemic),< 150%,
Active,Active,CCCCCCCCCCCCCC(=O)N[C@H](CO)C(=O)c1ccc([N+](=O)[O-])cc1,,
60%,8%,CCCCCCCCCCCCCC(=O)N[C@H](C)[C@@H](O)c1ccccc1,,IC50 (Alkaline ceramidase 2): 1 µM
Active,inactive,CCCCCCCCCCCCCC(=O)N[C@H](C(=O)O)[C@H](O)c1ccc([N+](=O)[O-])cc1,150%,Activity (MDA-MB-231 [8]): 150%
